ChEMBL document CHEMBL1135468 (J Med Chem, 2002)
pKi: −log10 of the molar value. *1 amine or outer side, *2 acyl side, *3 side chain or, on linkers, in order; H or OH if unused. Where a SMILES comes first, the peptide text is derived from it. Bridges are numbered along the chain shown (N, C = ends). [ ]: non-standard residue; d: D form. The star is where a group is joined. 6FAM = O=C1OC2(c3ccc(O)cc3Oc3cc(O)ccc32)c2cc(C(=O)*)ccc21; X4 = O=C(CC1(S[*:2])CCCCC1)[*:1]; X1 = O=C([C@@H](O)CS[*:2])[*:1]; Orn = NCCC[C@H](N)C(=O)O; Mpa = O=C(O)CCS

Experiments:
Vasopressin V1b receptor = target: T1, Vasopressin V1b receptor (Homo sapiens, UniProt P47901); assay: Binding affinity towards human Vasopressin V1b receptor
T1 sequence (P47901 whole entry): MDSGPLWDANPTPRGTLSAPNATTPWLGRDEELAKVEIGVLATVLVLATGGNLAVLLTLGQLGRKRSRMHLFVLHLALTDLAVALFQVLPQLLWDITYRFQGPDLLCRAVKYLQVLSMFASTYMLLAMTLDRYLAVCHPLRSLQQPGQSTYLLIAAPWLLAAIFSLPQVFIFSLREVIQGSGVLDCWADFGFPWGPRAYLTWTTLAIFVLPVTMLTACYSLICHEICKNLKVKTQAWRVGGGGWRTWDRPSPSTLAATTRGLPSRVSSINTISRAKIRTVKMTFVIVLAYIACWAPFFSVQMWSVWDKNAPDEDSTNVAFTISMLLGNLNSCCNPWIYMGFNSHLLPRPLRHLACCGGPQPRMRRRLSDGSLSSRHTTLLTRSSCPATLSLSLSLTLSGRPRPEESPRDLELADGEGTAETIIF
In short: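 Competition binding on membranes from CHO cells stably expressing one human receptor, butyrate-treated (5 mM, overnight). Radioligands: OT, 200-250 pM [125I]OTA or 120-180 pM [125I]HO-LVA; V1a, 40-60 pM [125I]HO-LVA; V1b, 1-3 nM [3H]AVP. Competitor 1 pM-1 µM; nonspecific with 1 µM unlabeled ligand; 1 h, 30 °C. Ki by nonlinear least-squares, ≥3 experiments in triplicate.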

Oxytocin receptor = target: T2, Oxytocin receptor (Homo sapiens, UniProt P30559); assay: Binding affinity for human oxytocin receptor
T2 sequence (P30559 whole entry): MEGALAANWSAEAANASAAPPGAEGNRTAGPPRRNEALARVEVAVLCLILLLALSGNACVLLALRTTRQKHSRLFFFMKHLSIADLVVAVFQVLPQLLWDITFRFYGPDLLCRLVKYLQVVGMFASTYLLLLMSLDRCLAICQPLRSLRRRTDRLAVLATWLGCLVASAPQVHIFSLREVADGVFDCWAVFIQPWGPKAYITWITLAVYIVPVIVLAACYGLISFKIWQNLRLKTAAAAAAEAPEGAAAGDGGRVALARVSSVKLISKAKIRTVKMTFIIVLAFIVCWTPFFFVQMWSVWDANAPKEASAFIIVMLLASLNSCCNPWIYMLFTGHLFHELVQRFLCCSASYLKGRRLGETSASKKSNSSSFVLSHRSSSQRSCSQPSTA

Vasopressin V1a receptor = Vasopressin V1a receptor (Homo sapiens, UniProt P37288); assay: Binding affinity for human Vasopressin V1a receptor
Vasopressin V2 receptor = Vasopressin V2 receptor (Homo sapiens, UniProt P30518); assay: Binding affinity towards human Vasopressin V2 receptor
In short: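 Human V2 receptor stably expressed in CHO cells, butyrate-treated (5 mM, overnight); membranes at 5-10 µg protein/assay competed against 1-3 nM [3H]AVP. Fluorescent ligand ranged 1 pM-1 µM; nonspecific binding defined with 1 µM unlabeled ligand. Incubation 1 h at 30 °C. Ki from nonlinear least-squares fit of two independent experiments, each run in triplicate.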

Chain of Vasopressin V1a receptor (P37288 whole entry): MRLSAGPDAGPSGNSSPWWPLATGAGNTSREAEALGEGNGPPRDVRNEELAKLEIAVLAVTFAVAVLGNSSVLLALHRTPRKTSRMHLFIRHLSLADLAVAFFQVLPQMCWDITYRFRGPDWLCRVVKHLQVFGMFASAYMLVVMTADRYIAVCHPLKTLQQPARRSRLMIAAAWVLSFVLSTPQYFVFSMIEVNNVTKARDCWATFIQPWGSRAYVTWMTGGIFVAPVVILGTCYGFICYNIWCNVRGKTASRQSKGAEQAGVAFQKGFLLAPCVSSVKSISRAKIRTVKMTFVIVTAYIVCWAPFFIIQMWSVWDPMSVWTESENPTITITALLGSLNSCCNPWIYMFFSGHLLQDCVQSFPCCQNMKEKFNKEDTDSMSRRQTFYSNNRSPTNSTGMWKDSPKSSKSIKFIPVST
Chain of Vasopressin V2 receptor (P30518 whole entry): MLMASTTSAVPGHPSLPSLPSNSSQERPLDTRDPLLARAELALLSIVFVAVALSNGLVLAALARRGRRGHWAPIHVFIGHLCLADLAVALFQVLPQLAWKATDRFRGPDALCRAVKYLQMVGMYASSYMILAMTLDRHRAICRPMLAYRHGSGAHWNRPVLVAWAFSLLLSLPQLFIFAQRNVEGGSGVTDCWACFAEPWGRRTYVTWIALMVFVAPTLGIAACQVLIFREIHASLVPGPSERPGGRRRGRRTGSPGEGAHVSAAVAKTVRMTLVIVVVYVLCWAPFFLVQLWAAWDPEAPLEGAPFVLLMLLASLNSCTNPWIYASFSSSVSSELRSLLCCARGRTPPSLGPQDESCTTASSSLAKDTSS

Compound | pKi (Vasopressin V1b receptor) | pKi (Oxytocin receptor) | pKi (Vasopressin V1a receptor) | pKi (Vasopressin V2 receptor)
CC[C@H](C)[C@@H]1NC(=O)[C@@H](Cc2ccc(O)cc2)NC(=O)CC2(CCCCC2)SSC[C@@H](C(=O)N2CCC[C@H]2C(=O)N[C@@H](CCCNC(=O)c2ccc3c(c2)C2(OC3=O)c3ccc(O)cc3Oc3cc(O)ccc32)C(=O)O)NC(=O)[C@H](CC(N)=O)NC(=O)[C@H]([C@@H](C)O)NC1=O | < 6.00 | 6.90 | 6.18 | < 5.00
CC[C@H](C)[C@@H]1NC(=O)[C@H](Cc2ccc(OC)cc2)NC(=O)CC2(CCCCC2)SSC[C@@H](C(=O)N2CCC[C@H]2C(=O)N[C@@H](CCCN)C(=O)N[C@@H](Cc2ccc(O)cc2)C(N)=O)NC(=O)[C@H](CC(N)=O)NC(=O)[C@H]([C@@H](C)O)NC1=O (Y(Me)ITNCP[Orn]Y-NH2; linker N-5 via X4) | < 5.00 | 9.68 | 8.41 | 6.03
CC[C@H](C)[C@@H]1NC(=O)[C@H](Cc2ccc(O)cc2)NC(=O)[C@@H](O)CSSC[C@@H](C(=O)N2CCC[C@H]2C(=O)N[C@@H](CCCCNC(=O)c2ccc3c(c2)C2(OC3=O)c3ccc(O)cc3Oc3cc(O)ccc32)C(=O)NCC(N)=O)NC(=O)[C@H](CC(N)=O)NC(=O)[C@H](CCC(N)=O)NC1=O (YIQNCPK(6FAM)G-NH2; linker N-5 via X1) | 7.18 | 9.47 | 7.86 | –
CC[C@H](C)[C@@H]1NC(=O)[C@H](Cc2ccc(O)cc2)NC(=O)[C@@H](O)CSSC[C@@H](C(=O)N2CCC[C@H]2C(=O)N[C@@H](CCCNC(=O)c2ccc3c(c2)C2(OC3=O)c3ccc(O)cc3Oc3cc(O)ccc32)C(=O)NCC(N)=O)NC(=O)[C@H](CC(N)=O)NC(=O)[C@H](CCC(N)=O)NC1=O (YIQNCP[Orn](6FAM)G-NH2; linker N-5 via X1) | 6.90 | 9.74 | 7.91 | –
CC[C@H](C)[C@@H]1NC(=O)[C@H](Cc2ccc(O)cc2)NC(=O)CCSSC[C@@H](C(=O)N2CCC[C@H]2C(=O)N[C@@H](CCCCNC(=O)c2ccc3c(c2)C2(OC3=O)c3ccc(O)cc3Oc3cc(O)ccc32)C(=O)NCC(N)=O)NC(=O)[C@H](CC(N)=O)NC(=O)[C@H](CCC(N)=O)NC1=O ([Mpa]YIQNCPK(6FAM)G-NH2; disulfide 1-6) | 6.91 | 9.54 | 7.24 | < 5.00
CC[C@H](C)[C@@H]1NC(=O)[C@H](Cc2ccc(O)cc2)NC(=O)CCSSC[C@@H](C(=O)N2CCC[C@H]2C(=O)N[C@@H](CCCNC(=O)c2ccc3c(c2)C2(OC3=O)c3ccc(O)cc3Oc3cc(O)ccc32)C(=O)NCC(N)=O)NC(=O)[C@H](CC(N)=O)NC(=O)[C@H](CCC(N)=O)NC1=O ([Mpa]YIQNCP[Orn](6FAM)G-NH2; disulfide 1-6) | 6.41 | 9.60 | 6.97 | < 5.00
